# Source: article PMC4437580 (Bioorganic & medicinal chemistry letters, 2014)
# Legend:
# [1] = test system: MDA-MB-231 cells; experiment: Cell viability, trypan blue exclusion; type: cell-based; conditions: drug 24 μM, 24-hour treatment
# Summary of the method: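 MDA-MB-231 cells grown to 80% confluence, harvested, seeded at 1.5 × 10^5 cells/mL and left overnight. Medium replaced with FBS-free medium containing test compound at 24 μM. FBS added after 1 h, then a further 24 h exposure. Cell density counted by trypan blue exclusion. Viability (%) = treated density / DMSO-only control density × 100.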
# [2] = target: untagged Asf1 (Homo sapiens, UniProt Q9Y294); experiment: ALPHA binding studies with Asf1; conditions: two different versions of ALPHA; data not shown
# [3] = target: Asf1-H3/H4 (Homo sapiens, UniProt Q9Y294); experiment: Asf1-H3/H4 binding inhibition
# Chain of Asf1-H3/H4 (Q9Y294 1-155): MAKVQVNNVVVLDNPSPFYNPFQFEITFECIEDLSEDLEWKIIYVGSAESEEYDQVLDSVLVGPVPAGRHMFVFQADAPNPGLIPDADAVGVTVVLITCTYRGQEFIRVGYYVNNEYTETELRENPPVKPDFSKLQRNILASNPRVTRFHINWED
# Chain of untagged Asf1 (Q9Y294 1-155): as above
"Asf1-H3/H4 binding potency/activity, in words [3]",Compound,other results
–,COc1ccc(-c2cc([C@@H](O)[C@@H]3CCCCN3)c3ccccc3n2)cc1.Cl [Compound 1],"Cell viability (cytotoxicity), in words [1]: potently inhibit cell viability; Binding to untagged Asf1, in words [2]: not to bind"
significant loss of potency,COc1cc(/C=N/NC(=O)c2ccc(NC(C)=O)cc2)cc(Br)c1O [Compound 18],–
ineffective,COc1cc(/C=N/NC(=O)C2CCNCC2)cc(Br)c1O [Compound 25],–
ineffective,COc1cc(/C=N/NC(=O)C2CCOCC2)cc(Br)c1O [Compound 26],–
did not improve potency,COc1cc(/C=N/NC(=O)c2ccc(NC(=O)c3ccccc3)c(COCCN(C)C)c2)cc(Br)c1O [Compound 33],–
significant boost in potency,O=C(N/N=C/c1cc(Br)ccc1O)c1ccncc1 [Compound 47],Assay interference (metal scavenging) ([3]; upon further analysis): false positive results

Compound,"Asf1-H3/H4 binding potency/activity, in words [3]",other results
COc1cc(/C=N/N(C)C(=O)c2ccc(NC(=O)c3ccccc3)cc2)cc(Br)c1O [Compound 52],tolerated,–
